Measurements reported in ChEMBL document CHEMBL1156768, “The structure-activity relationship of the antimalarial ozonide arterolane (OZ277)” (J Med Chem, 2010).
Converted amounts (≈) assume the structure as drawn. Blank lines part the entries; values can stand above or below the molecule they belong to.

Assays:
Plasmodium berghei [1] = experiment: Antiplasmodial activity against Plasmodium berghei infected in NMRI mice (Mus musculus) assessed as curing of parasitaemia at 3 mg/kg, perorally daily once for 3 consecutive days measured after 30 days post-infection; assay type: functional; conditions: route oral
Summary of the method: (§1)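 P. berghei-infected NMRI mice, in groups of five, were dosed orally at 3 mg/kg on days +1, +2 and +3 postinfection. Parasitemia reduction, survival time and cure were scored.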

Plasmodium berghei [2] = experiment: Antiplasmodial activity against Plasmodium berghei infected in NMRI mice (Mus musculus) assessed as reduction of parasitaemia level at 10 mg/kg, perorally administered 1 day after post-infection measured after 3 days post-infection; assay type: functional; set-up: scale not given: the % may be the effect or the level left; conditions: route oral
Summary of the method: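 Groups of five NMRI mice infected with P. berghei received a single oral dose on day 1 postinfection. Read-out was percent reduction in parasitemia on day 3 postinfection. Individual measurements differed by less than 10%.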

Plasmodium berghei [3] = experiment: Antiplasmodial activity against Plasmodium berghei infected in NMRI mice (Mus musculus) assessed as mice (Mus musculus) survival days at 3 mg/kg, perorally daily once for 3 consecutive days measured after 4 days post-infection; assay type: functional; conditions: route oral; summary of the method: as §1
Plasmodium berghei [4] = experiment: Antiplasmodial activity against Plasmodium berghei infected in NMRI mice (Mus musculus) assessed as reduction of parasitaemia level at 3 mg/kg, perorally daily once for 3 consecutive days measured after 4 days post-infection; assay type: functional; set-up: scale not given: the % may be the effect or the level left; conditions: route oral; summary of the method: as §1
Plasmodium falciparum [5] = experiment: Antimalarial activity against chloroquine-resistant Plasmodium falciparum K1 infected in human A+ erythrocytes assessed as [3H]hypoxanthine incorporation by semiautomated micro dilution assay; assay type: functional, organism-based
Plasmodium falciparum [6] = experiment: Antimalarial activity against chloroquine-sensitive Plasmodium falciparum NF54 infected in human A+ erythrocytes assessed as [3H]hypoxanthine incorporation by semi-automated micro dilution assay; assay type: functional, organism-based
[7] = Half life in Sprague-Dawley rat at 2.5 to 3.5 mg/kg, iv; assay type: ADME, organism-based; set-up: dose 2.5-3.5 mg/kg, route intravenous; conditions: in vivo
Summary of the method: (§2)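 Rats received an IV infusion over 5-10 min through a jugular cannula at 2.5-3.5 mg/kg, in DMSO/aqueous buffer or propylene glycol/ethanol/water. Oral gavage used aqueous suspensions in HPMC or CMC with 0.4% Tween 80 and 0.5% benzyl alcohol. Carotid blood was sampled, and plasma was acetonitrile-precipitated and measured by LC/MS against plasma calibration standards. Values are averages of 2-3 determinations.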

[8] = Oral bioavailability in Sprague-Dawley rat; assay type: ADME, organism-based; conditions: in vivo; summary of the method: as §2
Rattus norvegicus [9] = experiment: Liver toxicity in Sprague-Dawley rat at 300 mg/kg, po daily once for 5 days; assay type: organism-based; set-up: dose 300 mg/kg, route oral; conditions: in vivo, 120 h
Summary of the method: (§3)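 Preliminary toxicology was run in male rats given daily oral doses for five days.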

Cytochrome P450 2C9 = Cytochrome P450 2C9 (Homo sapiens, UniProt P11712); experiment: Inhibition of human CYP2C9 up to 50 uM; assay type: ADME
Cytochrome P450 2C9, sequence (P11712 whole entry): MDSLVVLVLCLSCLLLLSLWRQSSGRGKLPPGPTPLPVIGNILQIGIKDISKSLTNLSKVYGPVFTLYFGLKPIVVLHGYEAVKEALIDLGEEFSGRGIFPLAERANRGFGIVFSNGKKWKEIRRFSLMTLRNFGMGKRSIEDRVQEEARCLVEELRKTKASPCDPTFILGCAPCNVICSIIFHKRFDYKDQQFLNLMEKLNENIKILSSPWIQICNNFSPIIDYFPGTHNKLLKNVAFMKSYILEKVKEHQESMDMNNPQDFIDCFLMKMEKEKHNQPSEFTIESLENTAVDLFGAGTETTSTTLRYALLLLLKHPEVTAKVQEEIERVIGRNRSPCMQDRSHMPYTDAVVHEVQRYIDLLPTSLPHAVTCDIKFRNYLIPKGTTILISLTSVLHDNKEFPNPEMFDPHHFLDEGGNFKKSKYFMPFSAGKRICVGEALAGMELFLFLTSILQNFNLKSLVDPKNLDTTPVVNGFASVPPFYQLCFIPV

[10] = Blood clearance in Sprague-Dawley rat at 2.5 to 3.5 mg/kg, iv; assay type: ADME, organism-based; set-up: dose 2.5-3.5 mg/kg, route intravenous; conditions: whole blood; summary of the method: as §2
[11] = Volume of distribution in Sprague-Dawley rat at 2.5 to 3.5 mg/kg, iv; assay type: ADME, organism-based; set-up: dose 2.5-3.5 mg/kg, route intravenous; conditions: in vivo; summary of the method: as §2
Rattus norvegicus [12] = experiment: Lymphatic organ toxicity in Sprague-Dawley rat at 300 mg/kg, po daily once for 5 days; assay type: organism-based; set-up: dose 300 mg/kg, route oral; conditions: in vivo, 120 h; summary of the method: as §3
Rattus norvegicus [13] = experiment: Renal toxicity in Sprague-Dawley rat at 300 mg/kg, po daily once for 5 days; assay type: organism-based; set-up: dose 300 mg/kg, route oral; conditions: in vivo, 120 h; summary of the method: as §3
Cytochrome P450 2D6 = Cytochrome P450 2D6 (Homo sapiens, UniProt P10635); experiment: Inhibition of human CYP2D6 up to 50 uM; assay type: ADME
Cytochrome P450 2D6, sequence (P10635 whole entry): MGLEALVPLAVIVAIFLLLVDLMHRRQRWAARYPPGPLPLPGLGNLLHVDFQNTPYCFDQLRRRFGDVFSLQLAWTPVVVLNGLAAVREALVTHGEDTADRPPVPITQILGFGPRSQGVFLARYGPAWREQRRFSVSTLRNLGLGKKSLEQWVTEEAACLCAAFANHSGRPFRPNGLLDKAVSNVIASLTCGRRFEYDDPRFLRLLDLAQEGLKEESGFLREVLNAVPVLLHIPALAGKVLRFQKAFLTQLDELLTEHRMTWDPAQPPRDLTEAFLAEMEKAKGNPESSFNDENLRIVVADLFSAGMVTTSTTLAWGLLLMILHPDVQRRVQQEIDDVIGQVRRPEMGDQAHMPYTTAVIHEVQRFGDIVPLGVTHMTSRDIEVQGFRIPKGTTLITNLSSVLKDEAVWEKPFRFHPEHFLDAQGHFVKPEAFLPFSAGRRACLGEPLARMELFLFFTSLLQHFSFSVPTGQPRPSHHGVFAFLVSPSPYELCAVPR

Cytochrome P450 3A4 = Cytochrome P450 3A4 (Homo sapiens, UniProt P08684); experiment: Inhibition of human CYP3A4 up to 50 uM; assay type: ADME
Cytochrome P450 3A4, sequence (P08684 whole entry): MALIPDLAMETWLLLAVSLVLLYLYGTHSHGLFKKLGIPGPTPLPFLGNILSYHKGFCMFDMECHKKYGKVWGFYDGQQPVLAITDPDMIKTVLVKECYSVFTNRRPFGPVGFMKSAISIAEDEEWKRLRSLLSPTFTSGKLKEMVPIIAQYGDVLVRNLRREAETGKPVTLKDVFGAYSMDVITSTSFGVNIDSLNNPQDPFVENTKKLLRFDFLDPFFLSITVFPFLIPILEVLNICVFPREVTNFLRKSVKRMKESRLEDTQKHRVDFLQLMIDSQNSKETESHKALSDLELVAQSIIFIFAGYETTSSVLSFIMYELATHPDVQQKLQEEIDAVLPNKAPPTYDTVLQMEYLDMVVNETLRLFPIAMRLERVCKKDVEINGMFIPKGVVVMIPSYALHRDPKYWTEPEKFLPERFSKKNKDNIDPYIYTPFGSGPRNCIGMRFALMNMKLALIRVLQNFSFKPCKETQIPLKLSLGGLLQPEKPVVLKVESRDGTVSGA

Rattus norvegicus [14] = experiment: Neurotoxicity in Sprague-Dawley rat at 300 mg/kg, po daily once for 5 days; assay type: toxicity, organism-based; set-up: dose 300 mg/kg, route oral; conditions: in vivo, 120 h; summary of the method: as §3
[15] = Plasma clearance in Sprague-Dawley rat at 2.5 to 3.5 mg/kg, iv; assay type: ADME, organism-based; set-up: dose 2.5-3.5 mg/kg, route intravenous; summary of the method: as §2
[16] = Partition coefficient, log D in octanol/buffer at pH 7.4 by chromatographic method; assay type: physicochemical

SMILES: Cc1ccc(S(=O)(=O)O)cc1.N[C@H]1CC[C@H](NC(=O)C[C@H]2CC[C@]3(CC2)OO[C@]2(O3)C3CC4CC(C3)CC2C4)CC1
Activity (Plasmodium berghei [1]): 0% | Activity (Plasmodium berghei [2]): >99.9% | Survival (Plasmodium berghei [3]): 22 days | Activity (Plasmodium berghei [4]): >99.9%

SMILES: O=C(O)C1CCN(C(=O)C[C@H]2CC[C@]3(CC2)OO[C@]2(O3)C3CC4CC(C3)CC2C4)CC1
IC50 (Plasmodium falciparum [5]): 19 ng/mL (≈ 43.8 nM) | IC50 (Plasmodium falciparum [6]): 27 ng/mL (≈ 62.3 nM)

SMILES: O=C(C[C@H]1CC[C@]2(CC1)OO[C@]1(O2)C2CC3CC(C2)CC1C3)NO
Activity (Plasmodium berghei [2]): 97% | IC50 (Plasmodium falciparum [5]): 1.4 ng/mL (≈ 4.15 nM) | IC50 (Plasmodium falciparum [6]): 2 ng/mL (≈ 5.93 nM)

SMILES: O=C1CN(C(=O)C[C@H]2CC[C@]3(CC2)OO[C@]2(O3)C3CC4CC(C3)CC2C4)CCN1
Activity (Plasmodium berghei [2]): 99.2% | IC50 (Plasmodium falciparum [5]): 0.6 ng/mL (≈ 1.48 nM) | IC50 (Plasmodium falciparum [6]): 0.89 ng/mL (≈ 2.2 nM)

SMILES: O=C(C[C@H]1CC[C@]2(CC1)OO[C@]1(O2)C2CC3CC(C2)CC1C3)N1CCS(=O)(=O)CC1
Activity (Plasmodium berghei [2]): <40%

SMILES: Cc1ccc(S(=O)(=O)O)cc1.NC1CCN(C(=O)C[C@H]2CC[C@]3(CC2)OO[C@]2(O3)C3CC4CC(C3)CC2C4)CC1
Activity (Plasmodium berghei [1]): 60% | half-life [7]: 1.38 h | bioavailability [8]: 78% | Activity (Rattus norvegicus [9]): Non-toxic | Activity (Cytochrome P450 2C9): Not Active | Activity (Plasmodium berghei [2]): >99.9% | IC50 (Plasmodium falciparum [6]): 0.39 ng/mL | Survival (Plasmodium berghei [3]): 27 days | Activity (Plasmodium berghei [4]): >99.9% | clearance [10]: 39.1 mL/min/kg | Vd [11]: 19 L/kg | Activity (Rattus norvegicus [12]): Non-toxic | Activity (Rattus norvegicus [13]): Non-toxic | Activity (Cytochrome P450 2D6): Not Active | Activity (Cytochrome P450 3A4): Not Active | Activity (Rattus norvegicus [14]): Non-toxic | clearance [15]: 157 mL/min/kg

SMILES: CC(C)(N)CNC(=O)[C@H]1CC[C@]2(CC1)OO[C@]1(O2)C2CC3CC(C2)CC1C3.Cc1ccc(S(=O)(=O)O)cc1
Activity (Plasmodium berghei [2]): 96% | IC50 (Plasmodium falciparum [5]): 0.66 ng/mL | IC50 (Plasmodium falciparum [6]): 0.25 ng/mL

SMILES: O=C(C[C@H]1CC[C@]2(CC1)OO[C@]1(O2)C2CC3CC(C2)CC1C3)N1CCCCC1
IC50 (Plasmodium falciparum [5]): 1.6 ng/mL (≈ 4.11 nM) | IC50 (Plasmodium falciparum [6]): 1.6 ng/mL (≈ 4.11 nM)

SMILES: O=C(C[C@H]1CC[C@]2(CC1)OO[C@]1(O2)C2CC3CC(C2)CC1C3)N1CCC(O)CC1
half-life [7]: 11 h | bioavailability [8]: 5% | Activity (Plasmodium berghei [2]): 99.7% | IC50 (Plasmodium falciparum [5]): 0.49 ng/mL (≈ 1.21 nM) | IC50 (Plasmodium falciparum [6]): 0.76 ng/mL (≈ 1.87 nM) | Vd [11]: 36 L/kg | clearance [15]: 37 mL/min/kg

SMILES: O=C(C[C@H]1CC[C@]2(CC1)OO[C@]1(O2)C2CC3CC(C2)CC1C3)N1CCOCC1
Activity (Plasmodium berghei [2]): 99.8% | IC50 (Plasmodium falciparum [5]): 1.7 ng/mL (≈ 4.34 nM) | IC50 (Plasmodium falciparum [6]): 3 ng/mL (≈ 7.66 nM)

SMILES: NC(=O)C[C@H]1CC[C@]2(CC1)OO[C@]1(O2)C2CC3CC(C2)CC1C3
Activity (Plasmodium berghei [2]): 97% | IC50 (Plasmodium falciparum [5]): 0.91 ng/mL (≈ 2.83 nM) | IC50 (Plasmodium falciparum [6]): 1.1 ng/mL (≈ 3.42 nM)

SMILES: Cc1ccc(S(=O)(=O)O)cc1.NCCCNC(=O)C[C@H]1CC[C@]2(CC1)OO[C@]1(O2)C2CC3CC(C2)CC1C3
Activity (Plasmodium berghei [2]): 99.9% | IC50 (Plasmodium falciparum [5]): 3.5 ng/mL | IC50 (Plasmodium falciparum [6]): 2.3 ng/mL

Vd [11]: 3 L/kg | clearance [15]: 72 mL/min/kg
SMILES: C[C@H]1[C@@H](O)O[C@@H]2O[C@@]3(C)CC[C@H]4[C@H](C)CC[C@@H]1[C@@]24OO3 [ARTENIMOL]

SMILES: CC(C)(N)CNC(=O)C[C@H]1CC[C@]2(CC1)OO[C@]1(O2)C2CC3CC(C2)CC1C3.Cc1ccc(S(=O)(=O)O)cc1 [ARTEROLANE]
Activity (Plasmodium berghei [1]): 0% | half-life [7]: 1.27 h | bioavailability [8]: 26% | chromatographic logD [16]: 2.9 | Activity (Rattus norvegicus [9]): Non-toxic | Activity (Cytochrome P450 2C9): Not Active | Activity (Plasmodium berghei [2]): 99.9% | IC50 (Plasmodium falciparum [5]): 1 ng/mL | IC50 (Plasmodium falciparum [6]): 0.91 ng/mL | Survival (Plasmodium berghei [3]): 11.4 days | Activity (Plasmodium berghei [4]): >99.9% | clearance [10]: 62 mL/min/kg | Vd [11]: 16 L/kg | Activity (Rattus norvegicus [12]): Non-toxic | Activity (Rattus norvegicus [13]): Non-toxic | Activity (Cytochrome P450 2D6): Not Active | Activity (Cytochrome P450 3A4): Not Active | Activity (Rattus norvegicus [14]): Non-toxic | clearance [15]: 141 mL/min/kg

SMILES: C[C@H]1[C@H](OC(=O)CCC(=O)O)O[C@@H]2O[C@@]3(C)CC[C@H]4[C@H](C)CC[C@@H]1[C@@]24OO3 [ARTESUNATE]
Activity (Rattus norvegicus [9]): Non-toxic | Survival (Plasmodium berghei [3]): 9.2 days | Activity (Plasmodium berghei [4]): 70% | Activity (Rattus norvegicus [12]): Non-toxic | Activity (Rattus norvegicus [13]): Non-toxic | Activity (Rattus norvegicus [14]): Non-toxic

SMILES: CCN(CC)CCCC(C)Nc1ccnc2cc(Cl)ccc12 (stereo unspecified) [CHLOROQUINE]
Survival (Plasmodium berghei [3]): 9.4 days

SMILES: OC(c1cc(C(F)(F)F)nc2c(C(F)(F)F)cccc12)C1CCCCN1 (stereo unspecified) [MEFLOQUINE]
Survival (Plasmodium berghei [3]): 15.8 days | Activity (Plasmodium berghei [4]): 99%
